Experimental findings from ChEMBL document CHEMBL1122239, “Synthesis and biological properties of new hexapeptide substrates for vitamin K dependent carboxylase. Evidence for X-Pro cis/trans amide bond interconversions in prothrombin precursor fragment 18-23” (J Med Chem, 1983) are described below.

What all share (format): functional
Series [1] concerns the target T1, Vitamin K-dependent gamma-carboxylase (Rattus norvegicus) (UniProt O88496).
T1 sequence (whole entry): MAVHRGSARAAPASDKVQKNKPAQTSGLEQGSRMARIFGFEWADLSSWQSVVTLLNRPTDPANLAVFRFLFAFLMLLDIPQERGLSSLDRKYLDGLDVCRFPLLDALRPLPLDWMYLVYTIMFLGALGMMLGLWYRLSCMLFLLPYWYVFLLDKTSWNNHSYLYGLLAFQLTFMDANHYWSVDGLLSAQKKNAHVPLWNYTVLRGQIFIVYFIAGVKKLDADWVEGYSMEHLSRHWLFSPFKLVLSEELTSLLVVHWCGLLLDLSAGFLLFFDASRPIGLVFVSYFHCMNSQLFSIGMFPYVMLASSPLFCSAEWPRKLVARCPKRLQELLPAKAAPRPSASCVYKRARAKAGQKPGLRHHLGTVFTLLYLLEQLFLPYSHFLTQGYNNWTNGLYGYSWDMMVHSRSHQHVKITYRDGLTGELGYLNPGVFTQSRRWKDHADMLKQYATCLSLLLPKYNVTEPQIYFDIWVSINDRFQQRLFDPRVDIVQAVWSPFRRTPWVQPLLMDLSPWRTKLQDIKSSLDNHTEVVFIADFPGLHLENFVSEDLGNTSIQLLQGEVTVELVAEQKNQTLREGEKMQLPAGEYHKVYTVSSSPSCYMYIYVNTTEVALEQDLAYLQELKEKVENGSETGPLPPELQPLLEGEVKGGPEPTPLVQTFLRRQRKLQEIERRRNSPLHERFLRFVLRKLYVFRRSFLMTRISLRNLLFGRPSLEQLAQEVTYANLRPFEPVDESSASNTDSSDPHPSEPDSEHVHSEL
Nature of the series: Compound was evaluated as substrates for vitamin K dependent carboxylase and percent CO2 incorporation was determined at 1 mM concentrations. The method, boiled down: (§1)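 Vitamin K dependent carboxylase, which needs O2, reduced vitamin K and CO2, was given each hexapeptide directly as substrate at 0.25, 1, 4.25 or 5.5 mM. Carboxylation of Glu to Gla was reported as percent CO2 incorporation. The full assay procedure is given only by reference to earlier work.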

The target in series [2] is T1, Vitamin K-dependent gamma-carboxylase (Rattus norvegicus). Nature of the series: Compound was evaluated as substrates for vitamin K dependent carboxylase and percent CO2 incorporation was determined at 4.25 mM concentrations. An outline of the steps:
as §1

The target is the same in series [3]. Nature of the series: Compound was evaluated as substrates for vitamin K dependent carboxylase and percent CO2 incorporation was determined at 0.25 mM concentrations. The method, boiled down:
as §1

Series [4] is described as follows: Carboxylation of 0.25 mM Phe-Leu-Glu-Glu-Leu at a concentration of 4.25 mM. The method, boiled down:
(§2)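 Inhibition format: the hexapeptide was added at 1, 4.25 or 5.5 mM to a carboxylase reaction containing 0.25 mM H-Phe-Leu-Glu-Glu-Leu-OH as the reference substrate. Carboxylation of the pentapeptide was reported as a percentage. The detailed assay procedure is given only by reference to earlier work.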

The nature of series [5]: Carboxylation of 0.25 mM Phe-Leu-Glu-Glu-Leu at a concentration of 1 mM. The method, boiled down: as §2
Series [6] can be described thus: Carboxylation of 0.25 mM Phe-Leu-Glu-Glu-Leu at a concentration of 5.5 mM. The method, boiled down:
as §2

The target in series [7] is T1, Vitamin K-dependent gamma-carboxylase (Rattus norvegicus). Nature of the series: Compound was evaluated as substrates for vitamin K dependent carboxylase and percent CO2 incorporation was determined at 5.5 mM concentrations. The method, boiled down: as §1
Substrate in series [8]: CC(C)C[C@H]1NC(=O)[C@H](N)CSSC[C@@H](C(=O)O)NC(=O)[C@@H]2CCCN2C(=O)[C@@H](CCC(=O)O)NC(=O)[C@H](CCC(=O)O)NC1=O
Put plainly: (§3) Compound was evaluated as substrates for vitamin K dependent carboxylase and percent CO2 incorporation was determined. The method, boiled down: as §1

Substrate in series [9]: COC(=O)[C@@H]1CSSC[C@@H](NC(C)=O)C(=O)N[C@H](CC(C)C)C(=O)N[C@@H](CCC(=O)O)C(=O)N[C@H](CCC(=O)O)C(=O)N2CCC[C@H]2C(=O)N1
Described as §3. An outline of the steps: as §1

Substrate in series [10]: CC(C)C[C@H](NC(=O)[C@H](CC(N)=O)NC(=O)[C@H]1CSSC[C@H](NC(=O)[C@H](CCC(=O)O)NC(=O)[C@H](CCCN=C(N)N)NC(=O)[C@H](CCC(=O)O)NC(=O)[C@H](CC(C)C)NC(=O)[C@@H](N)CC(N)=O)C(=O)N[C@@H](CC(C)C)C(=O)N[C@H](CCC(=O)O)C(=O)N[C@@H](CCC(=O)O)C(=O)N2CCC[C@@H]2C(=O)N1)C(=O)N[C@@H](CCC(=O)O)C(=O)N[C@@H](CCCN=C(N)N)C(=O)N[C@@H](CCC(=O)O)C(=O)N[C@@H](CS)C(=O)O
Nature of the series: (§4) Compound was evaluated as substrates for vitamin K dependent carboxylase. An outline of the steps: as §1

Substrate in series [11]: CC(C)C[C@H](NC(=O)[C@@H](N)CC(N)=O)C(=O)N[C@@H](CCC(=O)O)C(=O)N[C@@H](CCCN=C(N)N)C(=O)N[C@@H](CCC(=O)O)C(=O)N[C@@H](CS)C(=O)O
The series is described as §4. The method, boiled down: as §1

Substrate in series [12]: CC(C)C[C@H](NC(=O)[C@H](CCC(=O)O)NC(=O)[C@H](CCC(=O)O)NC(=O)[C@H](CC(C)C)NC(=O)[C@@H](N)Cc1ccccc1)C(=O)O
Described as §4. An outline of the steps:
as §1

Consider `CC(C)C[C@H](NC(=O)[C@H](C)N)C(=O)N[C@@H](CCC(=O)O)C(=O)N[C@@H](CCC(=O)O)C(=O)N1CCC[C@@H]1C(=O)N[C@@H](C)C(=O)O`, for which the Incorporation came to 16% in series [1]; 24% in series [2]; 14% in series [3]; 134% in [4]; 99% in [5].

For `COC(=O)[C@@H]1CSSC[C@@H](NC(C)=O)C(=O)N[C@H](CC(C)C)C(=O)N[C@@H](CCC(=O)O)C(=O)N[C@H](CCC(=O)O)C(=O)N2CCC[C@H]2C(=O)N1`, the Incorporation in [6] was determined as 54%; in [1] it was 2.4%; in series [7] it was 2.2%; in [3], 3.3%; in [5], 51%.

In the case of `CC(C)C[C@H]1NC(=O)[C@H](N)CSSC[C@@H](C(=O)O)NC(=O)[C@H](C)NC(=O)[C@@H](CCC(=O)O)NC(=O)[C@H](CCC(=O)O)NC1=O`, the Incorporation in [1] stood at 48%; in series [2], 56%; in series [3], 50%; in series [4], 85%; in series [5], 103%.

Regarding `CC(C)C[C@H]1NC(=O)[C@H](N)CSSC[C@@H](C(=O)O)NC(=O)[C@@H](C)NC(=O)[C@@H](CCC(=O)O)NC(=O)[C@H](CCC(=O)O)NC1=O`, the Incorporation in [1] was determined as 60%; in series [2], 59%; in [3], 63%; in series [4] it was 83%; in series [5], 94%.

Take `CC(C)C[C@H]1NC(=O)[C@H](N)CSSC[C@@H](C(=O)O)NC(=O)[C@@H]2CCCN2C(=O)[C@@H](CCC(=O)O)NC(=O)[C@H](CCC(=O)O)NC1=O`: the Incorporation in series [6] is 78%; in series [1], 7%; in series [7], 8.7%; in series [3], 7.5%; in series [5], 98%.

B1: Vitamin K-dependent gamma-carboxylase (Rattus norvegicus), O88496 (protein)
chain: T1 sequence (whole entry)
Regarding B1, the Km turned out to be 8 mM in series [8]; 8 mM in series [9]; 0.001 mM in [10]; 8 mM in series [11]; 8 mM in series [12].

The term Km denotes the concentration of substrate that gives half-maximal velocity.
